Series [1] can be described thus: Displacement of [3H]colchicine from tubulin at 1 uM after 10 mins. The method, boiled down: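 [³H]colchicine binding: 1.0 μM tubulin with 5.0 μM [³H]colchicine and compound, incubated 10 min at 37 °C. The tubulin–colchicine complex was separated from unbound label by retention on DEAE-cellulose filters. Result is inhibition of radiolabel binding.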
(In general: In a radioligand displacement assay an active substance lowers the binding of a labelled ligand.)

The next series deals with P388. The experiment in a line: Growth inhibition of mouse P388 cells after 48 hrs by Z1 Beckman/Coulter particle counter analysis. The class given is functional. Particulars: P388, 48 h, read-out: ED50 (the source's name). A digest of the protocol:
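Mouse P388 leukemia cells were incubated 24 h in 10% horse serum/Fisher medium, then exposed 48 h to serial compound dilutions. ED50 was calculated from cell counts on a Coulter Z1 particle counter.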

The next series deals with KM-20L2. The experiment in a line: Growth inhibition of human KM20L2 cells after 48 hrs by sulforhodamine B assay. The format is functional. Particulars: KM-20L2, 48 h. A digest of the protocol: (§1)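 NCI sulforhodamine B assay. Cells were seeded in 5% FBS/RPMI-1640 and incubated 24 h. Serial compound dilutions were then added for 48 h. Cells were fixed with trichloroacetic acid, stained with SRB and read by microplate reader. GI50 is the concentration giving 50% reduction in net protein increase, calculated from optical density data.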
(The SRB assay estimates cell density from bound dye.)

The test system of the next series is DU-145. Kind of series: Growth inhibition of human DU145 cells after 48 hrs by sulforhodamine B assay. The format is functional. Particulars: DU-145, 48 h. The method, boiled down:
as §1

A further series has as its system NCI-H460. Kind of series: Growth inhibition of human NCI-H460 cells after 48 hrs by sulforhodamine B assay. The class given is functional. Particulars: NCI-H460, 48 h. The method, boiled down: as §1
Series [2] in a line: Displacement of [3H]colchicine from tubulin at 5 uM after 10 mins. A digest of the protocol: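 Purified tubulin 1.0 μM incubated with 5.0 μM [³H]colchicine and test compound for 10 min at 37 °C. Tubulin–colchicine complex retained on DEAE-cellulose filters to separate it from unbound label. Read-out is the percent inhibition of radiolabel binding.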
The test system of a further series is SF-268. The experiment in a line: Growth inhibition of human SF268 cells after 48 hrs by sulforhodamine B assay. The format is functional. Particulars: SF-268, 48 h. The method, boiled down: as §1
The next series has as its system BXPC-3. The experiment in a line: Growth inhibition of human BxPC3 cells after 48 hrs by sulforhodamine B assay. The class given is functional. Particulars: BXPC-3, 48 h. The method, boiled down: as §1
For series [3], the system named is Neisseria gonorrhoeae. Kind of series: Antibacterial activity against Neisseria gonorrhoeae assessed per disc. The format is functional.
The next series concerns Micrococcus luteus. The experiment in a line: Antibacterial activity against Micrococcus luteus assessed per disc. The format is functional.
Series [4] relates to HUVEC. The experiment in a line: Antiangiogenic activity in HUVEC assessed as reduction of cord length at 0.01 ug/ml after 24 hrs by matrigel assay relative to control. On the set-up: scale not given: the % may be the effect or the level left. The class given is functional, Homo sapiens. A digest of the protocol: (§2)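 Commercial HUVECs grown in EGM-2 were seeded at 2 × 10⁵ cells/mL onto Matrigel, which had been polymerized 15 min at rt and then 30 min at 37 °C, per NCI DTP protocol. Compound was added and cells were incubated 24 h, then imaged by inverted microscopy. Cord length and junction number were scored against untreated control on a scale from − (none) to +++ (same as control), with ++ = 50% of control.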

In another series the test system is MCF7. Kind of series: Growth inhibition of human MCF7 cells after 48 hrs by sulforhodamine B assay. The class given is functional. Particulars: MCF7, 48 h. The method, boiled down: as §1
Series [5] has as its system HUVEC. The experiment in a line: Antiangiogenic activity in HUVEC assessed as cell growth at 0.001 ug/ml after 24 hrs by sulforhodamine B assay relative to control. The class given is functional, Homo sapiens.
A further series has as its system SW-1736. The experiment in a line: Growth inhibition of human SW1736 cells after 48 hrs by sulforhodamine B assay. The format is functional. Particulars: SW-1736, 48 h.
The test system of the next series is IMR-32. The experiment in a line: Growth inhibition of human IMR32 cells after 48 hrs by sulforhodamine B assay. The format is functional. Particulars: IMR-32, 48 h. A digest of the protocol:
as §1

A short description of series [6]: Growth inhibition of human KAT4 cells after 48 hrs by sulforhodamine B assay. The format is functional. Particulars: KAT-4, 48 h.
In series [7] the test system is HUVEC. The experiment in a line: Antiangiogenic activity in HUVEC assessed as cell growth at 0.0001 ug/ml after 24 hrs by sulforhodamine B assay relative to control. The format is functional, Homo sapiens.
For series [8], the system named is Neisseria gonorrhoeae. Kind of series: Antibacterial activity against Neisseria gonorrhoeae ATCC 49226 by broth microdilution method. The format is functional. A digest of the protocol: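 Broth microdilution followed NCCLS standard methods. Compounds were reconstituted in sterile DMSO and diluted in the appropriate medium immediately before testing. MIC was taken as the lowest concentration giving no visible growth (optically clear). Assays were repeated on separate days.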
(Dilution methods test growth across graded concentrations, often in twofold steps.)

In series [9] the test system is HUVEC. The experiment in a line: Antiangiogenic activity in HUVEC assessed as reduction of number of junctions at 0.01 ug/ml after 24 hrs by matrigel assay relative to control. The class given is functional, Homo sapiens. On the set-up: scale not given: the % may be the effect or the level left. A digest of the protocol:
as §2

The test system of the next series is SK-N-AS. Kind of series: Growth inhibition of human SK-N-AS cells after 48 hrs by sulforhodamine B assay. The class given is functional. A digest of the protocol: as §1
The next series concerns SK-N-SH. Kind of series: Growth inhibition of human SK-N-SH cells after 48 hrs by sulforhodamine B assay. The format is functional. The method, boiled down: as §1
Series [10] in a line: Solubility of the compound in water. The format is physicochemical. Particulars: buffer. A digest of the protocol: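 Solubility expressed as amount dissolving in 1 mL H₂O at 25 °C.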
For series [11], the system named is HUVEC. The experiment in a line: Antiangiogenic activity in HUVEC assessed as cell growth at 0.1 ug/ml after 24 hrs by sulforhodamine B assay relative to control. The format is functional, Homo sapiens.
Series [12] deals with HUVEC. Kind of series: Antiangiogenic activity in HUVEC assessed as cell growth at 0.01 ug/ml after 24 hrs by sulforhodamine B assay relative to control. The class given is functional, Homo sapiens.
The test system of series [13] is HUVEC. The experiment in a line: Antiangiogenic activity in HUVEC assessed as cell growth inhibition after 48 hrs by sulforhodamine B assay. The format is functional, cell-based. Particulars: Homo sapiens. A digest of the protocol: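 HUVECs were grown in EGM-2 medium and tested with the standard SRB growth assay following NCI Developmental Therapeutics Program Matrigel antiangiogenesis protocols. IC50 (concentration causing 50% inhibition) was calculated from plotted data.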

Series [14] can be described thus: Inhibition of purified tubulin assembly after 20 mins. The method, boiled down:
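Purified tubulin at 10 μM in 0.8 M monosodium glutamate (pH 6.6), 0.4 mM GTP and 4% (v/v) DMSO, with varying compound concentrations. Extent of assembly was measured after 20 min at 30 °C.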

Series [15] concerns HUVEC. Kind of series: Antiangiogenic activity in HUVEC assessed as reduction of number of junctions at 0.1 ug/ml after 24 hrs by matrigel assay relative to control. The class given is functional, cell-based. Particulars: Homo sapiens. A digest of the protocol:
as §2

In series [16] the test system is HUVEC. The experiment in a line: Antiangiogenic activity in HUVEC assessed as reduction of cord length at 0.001 ug/ml after 24 hrs by matrigel assay relative to control. The format is functional. Particulars: Homo sapiens. The method, boiled down: as §2
The subject of series [17] is HUVEC. Kind of series: Antiangiogenic activity in HUVEC assessed as reduction of number of junctions at 0.0001 ug/ml after 24 hrs by matrigel assay relative to control. The format is functional. Particulars: Homo sapiens. The method, boiled down: (§3)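 Matrigel was polymerised in wells (15 min rt, then 30 min 37 °C). HUVECs (2 × 10⁵ cells/mL) were added with compound and incubated 24 h, then imaged by inverted microscope. Cord length and junction number were scored semi-quantitatively versus untreated control (− none to +++ same as control).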

Series [18] concerns HUVEC. The experiment in a line: Antiangiogenic activity in HUVEC assessed as reduction of cord length at 0.00001 ug/ml after 24 hrs by matrigel assay relative to control. The class given is functional, cell-based. Particulars: Homo sapiens. The method, boiled down: as §2
The subject of series [19] is HUVEC. Kind of series: Antiangiogenic activity in HUVEC assessed as reduction of cord length at 0.1 ug/ml after 24 hrs by matrigel assay relative to control. Particulars: Homo sapiens. The class given is functional, cell-based. A digest of the protocol:
as §2

For series [20], the system named is HUVEC. Kind of series: Antiangiogenic activity in HUVEC assessed as reduction of cord length at 0.0001 ug/ml after 24 hrs by matrigel assay relative to control. The class given is functional. Particulars: Homo sapiens. The method, boiled down:
as §3

For series [21], the system named is HUVEC. The experiment in a line: Antiangiogenic activity in HUVEC assessed as reduction of number of junctions at 0.001 ug/ml after 24 hrs by matrigel assay relative to control. The format is functional. Particulars: Homo sapiens. A digest of the protocol:
as §2

The test system of series [22] is HUVEC. Kind of series: Antiangiogenic activity in HUVEC assessed as reduction of number of junctions at 0.00001 ug/ml after 24 hrs by matrigel assay relative to control. The format is functional, cell-based. Particulars: Homo sapiens. The method, boiled down:
as §2

Setting [23] is: Homo sapiens, HUVEC, 24 h, read-out: Activity.

Converted amounts (≈) assume the structure as drawn. The source made the active and inactive calls. The rule behind the calls is not given here.

For orientation: inhibition means the share of the control response that was lost under treatment. In general, GI50 refers to the concentration that inhibits growth by half. As usually defined, the solubility is the dissolved amount per volume that the medium holds. Broadly, the IC50 is the concentration that gives 50% inhibition.

In the case of `COc1ccc(/C=C\c2cc(OC)c(OC)c(OC)c2)cc1O` [COMBRETASTATIN A4], the inhibition in [1] amounted to 81%; in [2], 95%. The EC50 in the series with P388 came out at 0.0003 µg/mL (≈ 0.948 nM). Further, the GI50 in the series on KM-20L2 was 0.061 µg/mL (≈ 193 nM); in the series with DU-145 it was 0.0008 µg/mL (≈ 2.53 nM); in the series on NCI-H460, 0.0006 µg/mL (≈ 1.9 nM); in the series with SF-268, below 0.001 µg/mL; in the series with BXPC-3, 0.39 µg/mL (≈ 1230 nM). For the same molecule, the MIC in the series with Neisseria gonorrhoeae [3] and against Micrococcus luteus was 25 µg in each case.

As to `COc1ccc(/C=C\c2cc(I)c(OC)c(I)c2)cc1OP(=O)([O-])[O-].[K+].[K+]`, the Activity with HUVEC [4] worked out at 75%; in the series with HUVEC [9], 75%; in the series on HUVEC [11], 15%; in the series with HUVEC [12], 33%. In the series on P388, the EC50 came to 0.0034 µg/mL. In addition, the GI50 is 0.05 µg/mL in the series with MCF7; above 10 µg/mL in the series with SW-1736; 0.081 µg/mL in the series on IMR-32; 0.38 µg/mL in [6]; 0.002 µg/mL in the series with SK-N-AS; 0.0075 µg/mL in the series on SK-N-SH. Besides, the GI50 in the series on DU-145 was determined as 0.028 µg/mL; in the series with NCI-H460, 0.046 µg/mL; with SF-268, 0.053 µg/mL; with BXPC-3 it was 0.44 µg/mL. Also, the growth at 0.001 µg/mL with HUVEC [5] (setting [23]) is 88%. In addition, the growth at 0.0001 µg/mL with HUVEC [7] (setting [23]) came out at 96%. This molecule also registered an MIC with Neisseria gonorrhoeae [8] below 0.5 µg/mL. Further, the solubility in series [10] was determined as 22 mg/mL. Moreover, the IC50 in the series with HUVEC [13] worked out at 0.0049 µg/mL.

For the molecule `COc1ccc(/C=C\c2cc(I)c(OC)c(OC)c2)cc1OP(=O)([O-])[O-].[Na+].[Na+]`, in the series with P388, the EC50 amounted to 0.002 µg/mL. For the same molecule, the GI50 is 0.018 µg/mL with MCF7; above 1 µg/mL with KM-20L2; 0.011 µg/mL in the series with DU-145; 0.017 µg/mL with NCI-H460; 0.018 µg/mL in the series with SF-268; 0.469 µg/mL with BXPC-3. In addition, the Activity came out at 5% with HUVEC [5], 104% with HUVEC [7] and 14% in the series on HUVEC [12]. Further, the IC50 in series [14] was above 40 µM; in the series on HUVEC [13], 0.00035 µg/mL. Also, the solubility in [10] amounted to 2 mg/mL. For the same molecule, in the series on HUVEC [11] (setting [23]), the growth at 0.1 µg/mL is 7%.

Consider `COc1ccc(/C=C\c2cc(I)c(OC)c(OC)c2)cc1OP(=O)(O)O`, for which the outcome in the series on HUVEC [4] (Homo sapiens), in the series with HUVEC [15], in the series with HUVEC [16], in the series on HUVEC [19], with HUVEC [9] (Homo sapiens) and in the series on HUVEC [21] was Active. The result with HUVEC [17], in the series on HUVEC [18], with HUVEC [20] and with HUVEC [22] was inactive.

For the origin of these results see ChEMBL document CHEMBL2021780, “Antineoplastic agents. 548. Synthesis of iodo- and diiodocombstatin phosphate prodrugs” (J Nat Prod, 2012).
